The text below walks through data of ChEMBL document CHEMBL1177876, “Design and synthesis of 10-alkoxy-5, 6-dihydro-triazolo[4,3-d]benzo[f][1,4]oxazepine derivatives with anticonvulsant activity” (Eur J Med Chem, 2010).

The species named for series [1] is Mus musculus. In words: Protective index, ratio of TD50 for mouse by rotarod test to ED50 for mouse by MES test. It counts as functional. In general terms: In the rotarod test animals must keep their balance on a rotating rod.
For series [2], the system named is Mus musculus. In words: Anticonvulsant activity in mouse assessed as pentylenetetrazole-induced clonic seizures at 30 mg/kg, ip administered 30 mins before pentylenetetrazole challenge measured after 0.5 hrs. It counts as functional. The note with it: route intraperitoneal.
The test system of series [3] is Mus musculus. In words: Anticonvulsant activity in mouse assessed as pentylenetetrazole-induced tonic seizures at 30 mg/kg, ip administered 30 mins before pentylenetetrazole challenge measured after 0.5 hrs. The note with it: route intraperitoneal. Format: functional.
Series [4] deals with Mus musculus. In words: Anticonvulsant activity in mouse assessed as isoniazid-induced clonic seizures at 30 mg/kg, ip administered 30 mins before isoniazid challenge measured after 1 hr. Format: functional. The settings on record: route intraperitoneal.
Series [5] relates to Mus musculus. Put plainly: Anticonvulsant activity in mouse assessed as isoniazid-induced tonic seizures at 30 mg/kg, ip administered 30 mins before isoniazid challenge measured after 1 hr. It counts as functional. The settings on record: route intraperitoneal.
Series [6] deals with Mus musculus. Put plainly: Anticonvulsant activity in mouse assessed as 3-mercaptopropionic acid-induced clonic seizures at 30 mg/kg, ip administered 30 mins before 3-mercaptopropionic acid challenge measured after 0.5 hrs. It counts as functional. The settings on record: route intraperitoneal. In short, it runs like this:
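Mice, 10 per group, dosed i.p. with 30 mg/kg. 30 min later they received 3-mercaptopropionic acid 60 mg/kg sc in saline. Each mouse was observed alone for 0.5 h for seizures.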

Series [7] relates to Mus musculus. In words: Anticonvulsant activity in mouse assessed as 3-mercaptopropionic acid-induced tonic seizures at 30 mg/kg, ip administered 30 mins before 3-mercaptopropionic acid challenge measured after 0.5 hrs. Format: functional. The settings on record: route intraperitoneal. In short, it runs like this:
(§1)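 KunMing mice (18–22 g) in groups of 10 received the test agent, dissolved in DMSO, i.p. 30 min before challenge. The challenge was 3-mercaptopropionic acid, 60 mg/kg in saline, given s.c. Mice were then held in individual cages and observed for 0.5 h for seizures and death.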

For series [8], the system named is Mus musculus. In words: Anticonvulsant activity in mouse assessed as thiosemicarbazide-induced clonic seizures at 30 mg/kg, ip administered 30 mins before thiosemicarbazide challenge measured after 2.5 hrs. Format: functional. The note with it: route intraperitoneal. An outline of the steps: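 Thiosemicarbazide challenge, 50 mg/kg i.p., given 30 min after 30 mg/kg i.p. test compound. Mice, 10 per group, were caged individually and observed for 2.5 h. Clonic and tonic seizures and lethality were recorded.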

For series [9], the system named is Mus musculus. In words: Anticonvulsant activity in mouse assessed as thiosemicarbazide-induced tonic seizures at 30 mg/kg, ip administered 30 mins before thiosemicarbazide challenge measured after 2.5 hrs. Format: functional. The note with it: route intraperitoneal. In short, it runs like this:
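Mice (KunMing, 18–22 g, n = 10 per group) were pretreated i.p. with compound in DMSO. After 30 min, thiosemicarbazide was given at 50 mg/kg i.p. Animals were caged individually and observed for 2.5 h, and the number of clonic seizures, tonic seizures and deaths was recorded.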

Series [10] has as its system Mus musculus. In words: Anticonvulsant activity in mouse assessed as bicuculline-induced clonic seizures at 30 mg/kg, ip administered 30 mins before bicuculline challenge measured after 0.5 hrs. Format: functional. The settings on record: route intraperitoneal. An outline of the steps: (§2)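 Bicuculline 2.7 mg/kg sc, injected 15–45 min after preparation, given 30 min after 30 mg/kg i.p. test compound. Mice, 10 per group, were isolated and watched for at least 30 min for clonic and tonic seizures and lethality.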

For series [11], the system named is Mus musculus. In words: Anticonvulsant activity in mouse assessed as bicuculline-induced tonic seizures at 30 mg/kg, ip administered 30 mins before bicuculline challenge measured after 0.5 hrs. The note with it: route intraperitoneal. It counts as functional. An outline of the steps: as §2
For series [12], the system named is Mus musculus. Put plainly: Anticonvulsant activity in mouse assessed as bicuculline-induced death at 30 mg/kg, ip administered 30 mins before bicuculline challenge measured after 0.5 hrs. It counts as functional. The settings on record: route intraperitoneal. An outline of the steps:
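Groups of 10 KunMing mice (18–22 g) were dosed i.p. with compound in DMSO. After 30 min they received bicuculline, 2.7 mg/kg s.c., injected within 15–45 min of preparation because of its instability. Mice were isolated and watched for at least 30 min, and clonic seizures, tonic seizures and lethality were recorded.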

In series [13] the test system is Mus musculus. In words: Anticonvulsant activity in mouse assessed as protection against maximal electroshock-induced seizures at 100 mg/kg, ip measured after 0.5 hrs. Format: functional, organism-based. Details: dose 100 mg/kg. An outline of the steps:
(§3)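 Phase-I MES screen in KunMing mice, 18–22 g. Compounds dissolved in DMSO and given i.p. at 30, 100 or 300 mg/kg. The MES test followed the NIH ADD protocol and was read at 0.5 h and 4 h after dosing. Six mice per group, scored as number protected/number tested.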

Series [14] deals with Mus musculus. In words: Anticonvulsant activity in mouse assessed as protection against maximal electroshock-induced seizures at 30 mg/kg, ip measured after 0.5 hrs. Set-up: dose 30 mg/kg. Format: functional, organism-based. In short, it runs like this: as §3
On the technique in general: Protection in the maximal electroshock model is a classic sign of anticonvulsant action.

For series [15], the system named is Mus musculus. In words: Anticonvulsant activity in mouse assessed as protection against maximal electroshock-induced seizures at 10 mg/kg, ip measured after 0.5 hrs. Set-up: dose 10 mg/kg. It counts as functional, organism-based.
The subject of series [16] is Mus musculus. In words: Anticonvulsant activity in mouse assessed as protection against maximal electroshock-induced seizures at 300 mg/kg, ip measured after 4 hrs. Set-up: dose 300 mg/kg. It counts as functional, organism-based. In short, it runs like this: as §3
Series [17] relates to Mus musculus. In words: Anticonvulsant activity in mouse assessed as protection against maximal electroshock-induced seizures at 100 mg/kg, ip measured after 4 hrs. Set-up: dose 100 mg/kg. It counts as functional, organism-based. An outline of the steps:
as §3

The test system of series [18] is Mus musculus. Put plainly: Anticonvulsant activity in mouse assessed as protection against maximal electroshock-induced seizures at 30 mg/kg, ip measured after 4 hrs. It counts as functional, organism-based. Set-up: dose 30 mg/kg. An outline of the steps: as §3
For series [19], the system named is Mus musculus. Put plainly: Anticonvulsant activity in mouse assessed as protection against maximal electroshock-induced seizures at 10 mg/kg, ip measured after 4 hrs. Details: dose 10 mg/kg. Format: functional, organism-based.
Series [20] relates to Mus musculus. Put plainly: Anticonvulsant activity in ip dosed mouse assessed as protection against maximal electroshock-induced seizures. Format: functional. In short, it runs like this: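 KunMing mice, 18–22 g, compounds in DMSO, given i.p. at a range of doses, groups of 10. MES test per NIH ADD program. Read-out was seizure protection, with at least three points in the 10–90% range.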

A short description of series [21]: Neurotoxicity in ip dosed mouse assessed as time spent on rotarod by rotarod test. Format: toxicity, organism-based. The note with it: in vivo. In short, it runs like this: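 Rotarod neurotoxicity in KunMing mice, 18–22 g, compounds in DMSO given i.p. Mice were pretrained on a 3.2 cm diameter rod at 10 rpm. Toxicity was defined as failure to stay on the rod for at least 1 min in each trial.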

Series [22] has as its system Mus musculus. Put plainly: Anticonvulsant activity in mouse assessed as 3-mercaptopropionic acid-induced death at 30 mg/kg, ip administered 30 mins before 3-mercaptopropionic acid challenge measured after 0.5 hrs. It counts as functional. The note with it: route intraperitoneal. An outline of the steps: as §1

Calls of active or inactive are those of the source.

For orientation: ED50 means the dose at which the effect has come halfway, by size or by number of responders. Broadly, the TD50 is the dose at which the toxic effect under study appears in half of the subjects.

For `NC(=O)N1c2ccccc2C=Cc2ccccc21` [CARBAMAZEPINE], the PI in the series filed under Mus musculus [1] amounted to 6.4. Also, the Activity in the series on Mus musculus [2] came to 100%; with Mus musculus [3], 0%; in the series with Mus musculus [4], 60%; with Mus musculus [5] it was 0%; in the series with Mus musculus [6], 100%; with Mus musculus [7], 0%. For the same compound, the Activity with Mus musculus [8] turned out to be 100%; in the series with Mus musculus [9], 0%; in the series with Mus musculus [10] it was 100%; in the series on Mus musculus [11], 0%; in the series on Mus musculus [12], 20%.

Take `CCCCCCCOc1ccc2c(c1)-c1nncn1CCO2`: the outcome in the series with Mus musculus [13], in the series with Mus musculus [14] and with Mus musculus [15] was Active. For the same compound, the result with Mus musculus [16], in the series on Mus musculus [17], in the series on Mus musculus [18] and with Mus musculus [19] was inactive. The ED50 in the series with Mus musculus [20] was 6.9 mg/kg. The TD50 in series [21] was 65.7 mg/kg. Besides, in the series listed under Mus musculus [1], the PI is 9.5. The Activity with Mus musculus [2] turned out to be 80%; in the series with Mus musculus [3] it was 0%; with Mus musculus [4] it was 0%; with Mus musculus [5] it was 0%; with Mus musculus [6], 100%; in the series on Mus musculus [7], 0%. Also, the Activity in the series on Mus musculus [22] came out at 20%; with Mus musculus [8], 100%; in the series with Mus musculus [9] it was 30%; in the series with Mus musculus [10], 100%; in the series with Mus musculus [11], 0%.
